Measurements as given in ChEMBL document CHEMBL1782040, “Exceptionally fast uptake and metabolism of cyanidin 3-glucoside by rat kidneys and liver” (J Nat Prod, 2011).

What was measured:
Kidney [1] = assay: Metabolic stability in Wistar rat assessed as parent compound level in kidney at 0.67 umol, iv after 1 min by mass spectrometry analysis; format: ADME, organism-based; conditions: in vivo
How it was run: (§1)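 Fasted, anaesthetized rats received the anthocyanin in saline as a 0.67 μmol iliac-vein bolus (76 μM in plasma). They were sacrificed at 15 s, 1, 5 or 15 min, and plasma, kidneys, liver, urine and bile were collected. Anthocyanins were methanol-extracted, SPE-cleaned and quantified by MS (tandem MS for trace metabolites), then corrected for recovery measured on spiked blood, homogenates and urine. Amounts assume 8.8 mL plasma, 2.4 g kidney and 7.0 g liver, with urine and bile volumes measured.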

Liver [2] = assay: Metabolic stability in Wistar rat assessed as parent compound level in liver at 0.67 umol, iv after 1 min by mass spectrometry analysis; format: ADME, organism-based; conditions: in vivo; how it was run: as §1
Plasma [3] = assay: Metabolic stability in Wistar rat assessed as parent compound level in plasma at 0.67 umol, iv after 0.25 mins by mass spectrometry analysis; format: ADME, organism-based; conditions: in vivo, 15 s; how it was run: as §1
Kidney [4] = assay: Metabolic stability in Wistar rat assessed as parent compound level in kidney at 0.67 umol, iv after 5 mins by mass spectrometry analysis; format: ADME, organism-based; conditions: in vivo; how it was run: as §1
Liver [5] = assay: Metabolic stability in Wistar rat assessed as parent compound level in liver at 0.67 umol, iv after 5 mins by mass spectrometry analysis; format: ADME, organism-based; conditions: in vivo; how it was run: as §1
Kidney [6] = assay: Metabolic stability in Wistar rat assessed as parent compound level in kidney at 0.67 umol, iv after 0.25 mins by mass spectrometry analysis; format: ADME, organism-based; conditions: in vivo, 15 s; how it was run: as §1
[7] = Drug uptake in Wistar rat plasma at 0.67 umol, iv after 15 mins by mass spectrometry analysis; format: ADME, organism-based; how it was run: as §1
Kidney [8] = assay: Drug uptake in Wistar rat kidney assessed by assuming kidney mass was 2.4 gram at 0.67 umol, iv after 5 mins by mass spectrometry analysis; format: ADME, organism-based; conditions: in vivo
How it was run: (§2)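 Cyanidin 3-glucoside in saline was given as one iliac-vein injection (0.67 μmol) to fasting, anaesthetized rats, which were killed at 15 s, 1, 5 or 15 min. Kidneys were homogenized, extracted in methanol, cleaned up by SPE and analysed by LC-MS/MS.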

Nucleic Acid [9] = assay: Ratio of drug uptake in urine to kidney in Wistar rat at 0.67 umol, iv after 15 mins by mass spectrometry analysis; format: ADME, organism-based; conditions: in vivo, 0.25 h
How it was run: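 Fasting anaesthetized rats got 0.67 μmol anthocyanin in saline into the iliac vein (about 76 μM in plasma) and were killed at 15 min. Urine (volume measured) and kidneys (2.4 g assumed) were extracted in methanol and cleaned by SPE. Analytes were quantified by LC-tandem MS, corrected for recovery from spiked matrices, n = 9 rats.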

[10] = Drug uptake in Wistar rat bile assessed by assuming plasma volume was 8.8 mL at 0.67 umol, iv after 15 mins by mass spectrometry analysis; format: ADME, organism-based; conditions: in vivo, 0.25 h
[11] = Metabolic stability in Wistar rat assessed as parent compound level in urine at 0.67 umol, iv after 15 mins by mass spectrometry analysis; format: ADME, organism-based; conditions: in vivo, 0.25 h; how it was run: as §1
Liver [12] = assay: Drug uptake in Wistar rat liver assessed by assuming liver mass was 7 grams at 0.67 umol, iv after 5 mins by mass spectrometry analysis; format: ADME, organism-based; conditions: in vivo; how it was run: as §1
[13] = Elimination rate constant in Wistar rat plasma at 0.67 umol, iv; format: ADME, cell-free
How it was run: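 Rats received a 0.67 μmol iliac-vein bolus in saline under anaesthesia. Plasma amounts (nmol) at 15 s, 1, 5 and 15 min were obtained by recovery-corrected MS and fitted to y = y0 + a·e^(−kt). k is the first-order elimination constant, y0 the steady-state amount, and a the extrapolated t0 amount minus y0.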

[14] = Drug uptake in Wistar rat plasma at 0.67 umol, iv after 0.25 mins by mass spectrometry analysis; format: ADME, organism-based; how it was run: as §1
[15] = Drug uptake in Wistar rat liver at 0.67 umol, iv after 0.25 mins by mass spectrometry analysis; format: ADME, organism-based; conditions: read-out: Drug uptake; how it was run: as §1
Plasma [16] = assay: Metabolic stability in Wistar rat assessed as parent compound level in plasma at 0.67 umol, iv after 5 mins by mass spectrometry analysis; format: ADME, organism-based; conditions: in vivo; how it was run: as §1
Nucleic Acid [17] = assay: Ratio of drug uptake in kidney to liver in Wistar rat assessed as level at 0.67 umol, iv by mass spectrometry analysis; conditions: in vivo
Nucleic Acid [18] = assay: Ratio of drug uptake in kidney to liver in Wistar rat assessed as cyanidin 3-glucoside level at 0.67 umol, iv after 15 mins by mass spectrometry analysis; conditions: in vivo, 0.25 h
[19] = Drug uptake in Wistar rat plasma at 0.67 umol, iv after 5 mins by mass spectrometry analysis; format: ADME, organism-based; how it was run: as §1
[20] = Drug excretion in Wistar rat urine at 0.67 umol, iv after 15 mins by mass spectrometry analysis; format: ADME, organism-based; conditions: read-out: Activity
How it was run: (§3)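 Cyanidin 3-glucoside in saline was injected into the iliac vein of fasting, anaesthetized rats (0.67 μmol; 76 μM in plasma). Urine and bile were collected to 15 min, and their volumes were measured. Anthocyanin levels were measured by LC-MS and corrected for recovery from spiked standards. Amounts are given per collected volume (n = 9 urine, n = 4 bile).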

[21] = Drug uptake in Wistar rat kidney at 0.67 umol, iv after 15 mins by mass spectrometry analysis; format: ADME, organism-based; conditions: read-out: Drug uptake; how it was run: as §2
[22] = Metabolic stability in Wistar rat assessed as parent compound level in bile at 0.67 umol, iv after 15 mins by mass spectrometry analysis; format: ADME, organism-based; conditions: in vivo, 0.25 h; how it was run: as §1
[23] = Drug uptake in Wistar rat kidney at 0.67 umol, iv after 0.25 mins by mass spectrometry analysis; format: ADME, organism-based; conditions: read-out: Drug uptake; how it was run: as §2
Liver [24] = assay: Drug uptake in Wistar rat liver assessed by assuming liver mass was 7 grams at 0.67 umol, iv after 15 mins by mass spectrometry analysis; format: ADME, organism-based; conditions: in vivo, 0.25 h; how it was run: as §1
[25] = Drug uptake in Wistar rat liver at 0.67 umol, iv after 5 mins by mass spectrometry analysis; format: ADME, organism-based; conditions: read-out: Drug uptake; how it was run: as §1
Liver [26] = assay: Drug uptake in Wistar rat liver assessed by assuming liver mass was 7 grams at 0.67 umol, iv after 0.25 mins by mass spectrometry analysis; format: ADME, organism-based; conditions: in vivo, 15 s
How it was run: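 Fasting, anaesthetized rats received cyanidin 3-glucoside in saline into the iliac vein (0.67 μmol) and were killed at 15 s, 1, 5 or 15 min. Liver homogenates were methanol-extracted, cleaned up by SPE and quantified by LC-MS/MS.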

Liver [27] = assay: Metabolic stability in Wistar rat assessed as parent compound level in liver at 0.67 umol, iv after 0.25 mins by mass spectrometry analysis; format: ADME, organism-based; conditions: in vivo, 15 s; how it was run: as §1
Kidney [28] = assay: Drug uptake in Wistar rat kidney assessed by assuming kidney mass was 2.4 gram at 0.67 umol, iv after 15 mins by mass spectrometry analysis; format: ADME, organism-based; conditions: in vivo, 0.25 h; how it was run: as §2
Liver [29] = assay: Metabolic stability in Wistar rat assessed as parent compound level in liver at 0.67 umol, iv after 15 mins by mass spectrometry analysis; format: ADME, organism-based; conditions: in vivo, 0.25 h; how it was run: as §1
Kidney [30] = assay: Drug uptake in Wistar rat kidney assessed by assuming kidney mass was 2.4 gram at 0.67 umol, iv after 0.25 mins by mass spectrometry analysis; format: ADME, organism-based; conditions: in vivo, 15 s; how it was run: as §2
Nucleic Acid [31] = assay: Ratio of drug uptake in bile to liver in Wistar rat at 0.67 umol, iv after 15 mins by mass spectrometry analysis; format: ADME, organism-based; conditions: in vivo, 0.25 h
[32] = Drug uptake in Wistar rat liver at 0.67 umol, iv after 15 mins by mass spectrometry analysis; format: ADME, organism-based; conditions: read-out: Drug uptake; how it was run: as §1
Plasma [33] = assay: Metabolic stability in Wistar rat assessed as parent compound level in plasma at 0.67 umol, iv after 1 min by mass spectrometry analysis; format: ADME, organism-based; conditions: in vivo; how it was run: as §1
Liver [34] = assay: Drug uptake in Wistar rat liver assessed by assuming liver mass was 7 grams at 0.67 umol, iv after 1 min by mass spectrometry analysis; format: ADME, organism-based; conditions: in vivo; how it was run: as §1
[35] = Drug uptake in Wistar rat bile at 0.67 umol, iv after 15 mins by mass spectrometry analysis; format: ADME, organism-based; conditions: read-out: Drug uptake; how it was run: as §3
Kidney [36] = assay: Metabolic stability in Wistar rat assessed as parent compound level in kidney at 0.67 umol, iv after 15 mins by mass spectrometry analysis; format: ADME, organism-based; conditions: in vivo, 0.25 h; how it was run: as §1
Plasma [37] = assay: Metabolic stability in Wistar rat assessed as parent compound level in plasma at 0.67 umol, iv after 15 mins by mass spectrometry analysis; format: ADME, organism-based; conditions: in vivo, 0.25 h; how it was run: as §1
[38] = Drug uptake in Wistar rat liver at 0.67 umol, iv after 1 min by mass spectrometry analysis; format: ADME, organism-based; conditions: read-out: Drug uptake; how it was run: as §1
Kidney [39] = assay: Drug uptake in Wistar rat kidney assessed by assuming kidney mass was 2.4 gram at 0.67 umol, iv after 1 min by mass spectrometry analysis; format: ADME, organism-based; conditions: in vivo; how it was run: as §2
[40] = Drug uptake in Wistar rat kidney at 0.67 umol, iv after 1 min by mass spectrometry analysis; format: ADME, organism-based; conditions: read-out: Drug uptake; how it was run: as §2
[41] = Drug uptake in Wistar rat plasma at 0.67 umol, iv after 1 min by mass spectrometry analysis; format: ADME, organism-based; how it was run: as §1
[42] = Drug uptake in Wistar rat urine at 0.67 umol, iv after 15 mins by mass spectrometry analysis; format: ADME, organism-based; conditions: read-out: Drug uptake; how it was run: as §1
[43] = Drug excretion in Wistar rat bile at 0.67 umol, iv after 15 mins by mass spectrometry analysis; format: ADME, organism-based; conditions: read-out: Activity; how it was run: as §3
[44] = Drug uptake in Wistar rat kidney at 0.67 umol, iv after 5 mins by mass spectrometry analysis; format: ADME, organism-based; conditions: read-out: Drug uptake; how it was run: as §2
[45] = Drug uptake in Wistar rat urine assessed by assuming plasma volume was 8.8 mL at 0.67 umol, iv after 15 mins by mass spectrometry analysis; format: ADME, organism-based; conditions: in vivo, 0.25 h; how it was run: as §1

Compound: OC[C@H]1O[C@@H](Oc2cc3c(O)cc(O)cc3[o+]c2-c2ccc(O)c(O)c2)[C@H](O)[C@@H](O)[C@@H]1O [KUROMANIN]
- Stability (Kidney [1]): 130.8 nmol
- Stability (Liver [2]): 84.4 nmol
- Stability (Plasma [3]): 171.2 nmol
- Stability (Kidney [4]): 52 nmol
- Stability (Liver [5]): 34.6 nmol
- Stability (Kidney [6]): 73.1 nmol
- concentration at 0.25 h [7]: 1.6 µM
- Drug uptake (Kidney [8]): 10.7 nmol
- Ratio (Nucleic Acid [9]): 71.9
- Drug uptake [10]: 0.4 nmol
- Stability [11]: 141 nmol
- Drug uptake (Liver [12]): 0.1 nmol
- k el [13]: 0.0317 s⁻¹
- concentration at 15 s [14]: 18.2 µM
- concentration at 15 s [15]: 0.4 µM
- Stability (Plasma [16]): 17.2 nmol
- Ratio (Nucleic Acid [17]): 12
- Ratio (Nucleic Acid [18]): 37
- concentration at 5 min [19]: 1.6 µM
- dose excreted at 0.25 h [20]: 6.2%
- concentration at 0.25 h [21]: 4.4 µM
- Stability [22]: 58.9 nmol
- concentration at 15 s [23]: 11.3 µM
- Drug uptake (Liver [24]): 0.4 nmol
- concentration at 5 min [25]: 0.02 µM
- Drug uptake (Liver [26]): 2.5 nmol
- Stability (Liver [27]): 43.6 nmol
- Drug uptake (Kidney [28]): 10.6 nmol
- Stability (Liver [29]): 32.3 nmol
- Drug uptake (Kidney [30]): 27.1 nmol
- Ratio (Nucleic Acid [31]): 34.2
- concentration at 0.25 h [32]: 0.1 µM
- Stability (Plasma [33]): 55.8 nmol
- Drug uptake (Liver [34]): 2.5 nmol
- concentration at 0.25 h [35]: 2.3 µM
- Stability (Kidney [36]): 62.7 nmol
- Stability (Plasma [37]): 19.7 nmol
- concentration at 1 min [38]: 0.4 µM
- Drug uptake (Kidney [39]): 29.8 nmol
- concentration at 1 min [40]: 12.4 µM
- concentration at 1 min [41]: 5.7 µM
- concentration at 0.25 h [42]: 317 µM
- dose excreted at 0.25 h [43]: < 0.1%
- concentration at 5 min [44]: 4.5 µM
- Drug uptake [45]: 41.3 nmol
